Laboratory results: ChEMBL document CHEMBL4334446, “Evaluating the effects of fluorine on biological properties and metabolic stability of some antitubulin 3-substituted 7-phenyl-pyrroloquinolinones” (Eur J Med Chem, 2019)

Columns and labels:
HeLa = test: Growth inhibition of human HeLa cells incubated for 72 hrs by MTT assay; assay type: functional
MDA-MB-468 = test: Growth inhibition of human MDA-MB-468 cells incubated for 72 hrs by MTT assay; assay type: functional; settings: MDA-MB-468, 72 h
MCF7 = test: Growth inhibition of human MCF7 cells incubated for 72 hrs by MTT assay; assay type: functional; settings: MCF7, 72 h
HT-29 = test: Growth inhibition of human HT-29 cells incubated for 72 hrs by MTT assay; assay type: functional; settings: HT-29, 72 h
A2058 = test: Growth inhibition of human A2058 cells incubated for 72 hrs by MTT assay; assay type: functional; settings: A2058, 72 h
[1] = Growth inhibition of human DND41 cells incubated for 72 hrs by MTT assay; assay type: functional; settings: DND41, 72 h
How it was run: (§1)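 Leukemia lines were grown in RPMI-1640; the CEM^Vbl-100 medium also contained 100 ng/mL vinblastine. Cells were seeded at 8 × 10³ per well and left 18 h at 37 °C, 5% CO2. Medium was then replaced with fresh medium holding graded compound concentrations (DMSO stocks), in triplicate, for 72 h. Viability was read by MTT, and GI50 = concentration inhibiting proliferation 50%.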

[2] = Metabolic stability in human liver microsomes assessed as half life at 10 uM incubated for 30 mins in presence of NADPH by HPLC analysis; assay type: ADME, Microsome
How it was run: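 Compound (10 µM) was incubated at 37 °C with 0.5 mg/mL pooled HLMs and 1 mM NADPH in 0.1 M KH2PO4 pH 7.4, sampled at 0, 2, 5, 15 and 30 min. Controls without NADPH, or buffer only, ran 0 and 30 min. Parent was quantified by HPLC-fluorescence as % of the 0 min level, n = 3. t1/2 = 0.693/k, with k from regression of ln % remaining versus time.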

Jurkat = test: Growth inhibition of human Jurkat cells incubated for 72 hrs by MTT assay; assay type: functional; how it was run: as §1
RS4-11 = test: Growth inhibition of human RS4:11 cells incubated for 72 hrs by MTT assay; assay type: functional; settings: RS4-11, 72 h; how it was run: as §1
Tubulin = Tubulin (Bos taurus, UniProt Q6B856+Q862L2+Q862F3); test: Inhibition of bovine brain tubulin polymerization preincubated for 15 mins followed by GTP addition and measured for 20 mins by turbidimetry-based spectrophotometric method
How it was run: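 Bovine brain tubulin (10 µM) was preincubated with varying compound concentrations in 0.8 M monosodium glutamate, pH 6.6, for 15 min at 30 °C, then cooled to 0 °C. GTP was added to 0.4 mM final and the mix warmed to 30 °C. Turbidity was followed at 350 nm. IC50 = concentration inhibiting extent of assembly 50% after 20 min.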

[3] = Metabolic stability in human liver microsomes at 10 uM incubated for 15 mins in presence of NADPH and non-selective CYP inhibitor quercetin by HPLC analysis; assay type: ADME, Microsome; settings: 0.25 h
How it was run: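 Compound (10 µM) was incubated 0 and 15 min at 37 °C with pooled HLMs and 1 mM NADPH in 0.1 M KH2PO4 pH 7.4, with or without 100 µM quercetin. Parent remaining was measured by HPLC-fluorescence relative to 0 min; mean ± SD, n = 3.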

A-375 = test: Growth inhibition of human A375 cells incubated for 72 hrs by MTT assay; assay type: functional; settings: A-375, 72 h
[4] = Stability in phosphate buffer at pH 7.4 at 10 uM incubated for 30 mins by HPLC analysis; assay type: physicochemical; settings: pH 7.4, 0.5 h
How it was run: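 No microsomes or NADPH: compound (10 μM final) held in 0.1 M KH₂PO₄ pH 7.4 at 37 °C. Samples taken at 0 and 30 min, quenched with ice-cold acetonitrile, centrifuged, analysed by HPLC with fluorescence detection. Percent parent remaining relative to 0 min; mean ± SD, n = 3.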

MDA-MB-231 = test: Growth inhibition of human MDA-MB-231 cells incubated for 72 hrs by MTT assay; assay type: functional; settings: MDA-MB-231, 72 h
[5] = Metabolic stability in human liver microsomes at 10 uM incubated for 30 mins in phosphate buffer at pH 7.4 by HPLC analysis; assay type: ADME, Microsome; settings: pH 7.4, 0.5 h
How it was run: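 Test compound (10 μM, final) incubated at 37 °C with pooled mixed-gender HLMs (0.5 mg/mL) in 0.1 M KH₂PO₄ pH 7.4 without NADPH. Sampled at 0 and 30 min, quenched with ice-cold acetonitrile, centrifuged, supernatant analysed by HPLC with fluorescence detection (ex 344/em 493 nm). Percent remaining calculated from peak area relative to 0 min; mean ± SD, n = 3.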

Tubulin (Bos taurus) = Tubulin (Bos taurus) (UniProt Q6B856+Q862L2+Q862F3); test: Inhibition of [3H]colchicine binding to bovine brain tubulin at 5 uM relative to control
How it was run: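 Bovine brain tubulin at 1 µM was incubated with 5 µM [3H]colchicine and the test compound at 5 µM. Inhibition of colchicine binding was measured relative to a control.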

[6] = Time-dependent metabolic stability in human liver microsomes at 10 uM incubated for 30 mins in presence of NADPH by HPLC analysis; assay type: ADME, Microsome; settings: 0.5 h
How it was run: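 Pooled mixed-gender HLMs (0.5 mg/mL) plus 1 mM NADPH in 0.1 M KH₂PO₄ pH 7.4, compound 10 μM final, 37 °C. Reaction started with microsomes after 3-min equilibration. Stopped with ice-cold acetonitrile at 0, 2, 5, 15, 30 min, then HPLC-fluorescence of supernatant. Percent remaining vs 0 min (mean ± SD, n = 3). Half-life = 0.693/k from linear regression of Ln % remaining vs time.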

HL-60 = test: Growth inhibition of human HL60 cells incubated for 72 hrs by MTT assay; assay type: functional; settings: HL-60, 72 h; how it was run: as §1
[7] = Metabolic stability in human liver microsomes assessed as parent compound decline at 10 uM incubated for 60 mins in absence of NADPH by HPLC analysis; assay type: ADME, Microsome; settings: read-out: Drug degradation
How it was run: (§2)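 Compound (10 µM) was incubated 0 or 60 min at 37 °C with pooled HLMs (1 mg/mL), with or without 1 mM NADPH, or in buffer only (0.1 M KH2PO4 pH 7.4). Reactions were stopped with ice-cold acetonitrile. Remaining parent was measured by HPLC-fluorescence relative to 0 min; mean ± SD, n = 3.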

[8] = Metabolic stability in human liver microsomes assessed as parent compound decline at 10 uM incubated for 60 mins in presence of NADPH by HPLC analysis; assay type: ADME, Microsome; settings: read-out: Drug degradation; how it was run: as §2
B16-BL6 [9] = test: Growth inhibition of mouse B16-BL6 cells incubated for 72 hrs by MTT assay; assay type: functional; settings: B16-BL6, 72 h
[10] = Growth inhibition of human PBL cells incubated for 72 hrs by MTT assay; assay type: cell-based; settings: PBL cells (peripheral blood lymphocytes)
How it was run: (§3)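 PBL from healthy donors were isolated on a Lymphoprep gradient, held overnight in RPMI-1640 with 10% FBS, and the non-adherent cells resuspended at 5 × 10^5 cells/mL. Proliferating cultures got 2.5 µg/mL PHA; resting cultures got none. Compound was added at several concentrations for 72 h and viability read by MTT. GI50 reported as mean ± SEM of three experiments.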

CCRF-CEM = test: Growth inhibition of human CEM cells incubated for 72 hrs by MTT assay; assay type: functional; how it was run: as §1
[11] = Selectivity ratio of GI50 for PHA-stimulated human PBL cells to GI50 for human CEM cells incubated for 72 hrs by MTT assay
How it was run: (§4)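 Leukemia cells (CEM, DND-41, Jurkat) were grown in RPMI-1640 at 8×10³ cells/well and left 18 h. Donor PBL were gradient-separated, held overnight, and non-adherent cells set at 5×10^5 cells/mL with 2.5 µg/mL PHA. Both were exposed 72 h at 37 °C to graded compound concentrations, read by MTT. The ratio is PBL GI50 over leukemia GI50.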

[12] = Growth inhibition of PHA-stimulated human PBL cells incubated for 72 hrs by MTT assay; assay type: cell-based; settings: PHA-stimulated PBL cells (peripheral blood lymphocytes); how it was run: as §3
[13] = Selectivity ratio of GI50 for human PBL cells to GI50 for human Jurkat cells incubated for 72 hrs by MTT assay
How it was run: as §4, with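 “overnight in RPMI-1640/10% FBS,” for “overnight,”, “without PHA (resting).” for “with 2.5 µg/mL PHA.”, “h” for “h at 37 °C”, “graded” for “graded compound”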

[14] = Growth inhibition of multidrug-resistant human CEM/VBL100 cells incubated for 72 hrs by MTT assay; assay type: functional; settings: CEM/VBL100, 72 h; how it was run: as §1
[15] = Selectivity ratio of GI50 for human PBL cells to GI50 for human DND41 cells incubated for 72 hrs by MTT assay
How it was run: as §4, with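 “overnight in RPMI-1640/10% FBS,” for “overnight,”, “without PHA (resting).” for “with 2.5 µg/mL PHA.”, “h” for “h at 37 °C”, “graded” for “graded compound”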

[16] = Toxicity in C57BL/6 mouse allografted with mouse B16-BL6 cells assessed as change in body weight at 3 to 7.5 mg/kg, ip administrated every other day; assay type: organism-based; settings: in vivo
How it was run: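 Male six-week-old C57BL/6 mice were given BL6-B16 murine melanoma cells subcutaneously in the dorsolateral flank in PBS. Once tumours reached about 100 mm³, mice were randomised and dosed intraperitoneally every other day with 3.0 or 7.5 mg/kg in DMSO, or vehicle alone. Body weight change was followed; 5 animals per group, mean ± SEM.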

[17] = Selectivity ratio of GI50 for human PBL cells to GI50 for human CEM cells incubated for 72 hrs by MTT assay; assay type: functional
How it was run: as §4, with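 “overnight in RPMI-1640/10% FBS,” for “overnight,”, “without PHA (resting).” for “with 2.5 µg/mL PHA.”, “h” for “h at 37 °C”, “graded” for “graded compound”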

B16-BL6 [18] = test: Antitumour activity against mouse B16-BL6 cells allografted in C57BL/6 mouse assessed as reduction in tumor mass at 3 mg/kg, ip administrated every other day relative to control; assay type: functional
How it was run: (§5)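 Male C57BL/6 mice (six weeks old) got 2.5×10^5 BL6-B16 murine melanoma cells s.c. in the dorsolateral flank, in PBS. Once tumors were measurable (about 100 mm³), mice were randomized and given drug i.p. every other day in 50 µL DMSO. Vehicle (DMSO) group served as control. Tumor volume = (D × d²)/2; tumor weight taken at end. 5 animals per group, mean ± SEM.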

[19] = Selectivity ratio of GI50 for PHA-stimulated human PBL cells to GI50 for human Jurkat cells incubated for 72 hrs by MTT assay; how it was run: as §4
[20] = Selectivity ratio of GI50 for PHA-stimulated human PBL cells to GI50 for human DND41 cells incubated for 72 hrs by MTT assay; how it was run: as §4
B16-BL6 [21] = test: Antitumour activity against mouse B16-BL6 cells allografted in C57BL/6 mouse assessed as reduction in tumor mass at 7.5 mg/kg, ip administrated every other day relative to control; assay type: functional; how it was run: as §5

GI50 (HeLa)	GI50 (MDA-MB-468)	GI50 (MCF7)	GI50 (HT-29)	half-life at 10 µM [2]	GI50 (Jurkat)	GI50 (RS4-11)	IC50 (Tubulin)	Stability [3]	GI50 (A-375)	Stability [4]	GI50 (MDA-MB-231)	Stability [5]	inhibition (Tubulin (Bos taurus))	Stability [6]	GI50 (HL-60)	GI50 (CCRF-CEM)	Structure (SMILES)	GI50 (A2058)	GI50 [1]	GI50 at 72 h [10]	further results
340 nM	43 nM	51.3 nM	447 nM	10.6 min	334 nM	293 nM	3700 nM	Stable	69.8 nM	Stable	206 nM	Stable	12%	Unstable	1440 nM	–	CCn1ccc2c3c(=O)cc(-c4ccc(F)cc4)[nH]c3ccc21	1180 nM	477 nM	–	–
13.3 nM	871 nM	103 nM	402 nM	–	32.4 nM	56 nM	380 nM	–	–	–	454 nM	–	70%	–	15.1 nM	44 nM	O=C(c1ccccc1)n1ccc2c3c(=O)cc(-c4cccc(F)c4)[nH]c3ccc21	–	10.2 nM	45600 nM	metabolised at 1 h, 10 µM [7]: 20%; metabolised at 1 h, 10 µM [8]: 20%; GI50 (B16-BL6 [9]): 18 nM; RatioGI50 [11]: 10000 - 30000; GI50 at 72 h [12]: 17600 nM; RatioGI50 [13]: 10000 - 30000; GI50 [14]: 36 nM; RatioGI50 [15]: 10000 - 30000; Activity [16]: Non-Toxic; RatioGI50 [17]: 10000 - 30000; inhibition in vivo at 3 mg/kg (B16-BL6 [18]): 16.7%; RatioGI50 [19]: 10000 - 30000; RatioGI50 [20]: 10000 - 30000; inhibition in vivo at 7.5 mg/kg (B16-BL6 [21]): 58.4%
0.7 nM	15 nM	52.7 nM	0.9 nM	11.8 min	0.11 nM	0.07 nM	780 to 840 nM	Stable	11.4 nM	Stable	69 nM	Stable	83%	Unstable	0.08 nM	2.2 nM	CCn1ccc2c3c(=O)cc(-c4cccc(F)c4)[nH]c3ccc21	3.5 nM	0.13 nM	31300 nM	RatioGI50 [11]: 10000 - 30000; GI50 at 72 h [12]: 10800 nM; RatioGI50 [13]: 10000 - 30000; GI50 [14]: 0.8 nM; RatioGI50 [15]: 10000 - 30000; RatioGI50 [17]: 10000 - 30000; RatioGI50 [19]: 10000 - 30000; RatioGI50 [20]: 10000 - 30000
